From PubChem BioAssay
ARFGAP1 inh: rat ARFGAP1 inhibition; hit rate 0.26% among 360,000; inhibition, % at 16.5 µM; Q62848; Arfgap1-stimulated ARF1 GTP hydrolysis, GDP FP detection;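 active means inhibition above a per-plate limit, mean inhibition of low control wells plus 3 SD, cut at about 25% in these data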
Target sequence (Q62848 1-136 limits assumed): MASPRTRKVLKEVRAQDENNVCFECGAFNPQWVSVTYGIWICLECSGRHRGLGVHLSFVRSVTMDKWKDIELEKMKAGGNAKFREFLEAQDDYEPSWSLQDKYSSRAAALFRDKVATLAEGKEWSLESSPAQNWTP
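Material: rat Arfgap1 catalytic domain, aa 1-136; also added: human ARF1(Δ1-17)-GTP substrate; compound dosing: one concentration, 16.5 µM, DMSO 1.26%; incubation: GTP hydrolysis reaction 2 h at 25 °C; measured by: Tracer-displacement fluorescence polarization with EDTA stop, 620/688 nm; evaluation: % inhibition from polarization; repeats: one replicate per compound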
ASAP1 inh: blocks human ASAP1-stimulated Arf1 GTP hydrolysis; Q9ULH1; GDP FP detection; inhibition, % at 16.5 µM; hit rate 0.19% among 360,000; in the data active means inhibition above about 25%
esBAF inh: inhibitors of esBAF chromatin remodeling in mouse ES cells. reporter increase, % at 12.5 µM. Bmi1-luciferase knock-in reporter, 24 h; 100% = twice the neutral-well signal. hit rate 2% among 350,000; in the data active means activation above about 40%;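 further: a rise in the Bmi1 reporter signal indicates esBAF inhibition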
SMARCA2 activ: SMARCA2 function activation, primary screen; MG213 cells, MMTV-luciferase reporter, dexamethasone, overnight; activation, % at 9.1 µM; hit rate 1% among 370,000; in the data active means activation above about 7.8%
ARFGAP1 inh conf: rat ARFGAP1 inhibition, confirmed; ARFGAP1-stimulated ARF1 GTP hydrolysis, GDP tracer FP; hit rate 30% among 890; inhibition, % at 16.5 µM; shares compounds with ARFGAP1 inh; AID 651608;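 active means average inhibition over triplicates above the hit cutoff set in the earlier primary screen, cut at about 25% in these data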
Target sequence (Q62848 whole entry, looked up): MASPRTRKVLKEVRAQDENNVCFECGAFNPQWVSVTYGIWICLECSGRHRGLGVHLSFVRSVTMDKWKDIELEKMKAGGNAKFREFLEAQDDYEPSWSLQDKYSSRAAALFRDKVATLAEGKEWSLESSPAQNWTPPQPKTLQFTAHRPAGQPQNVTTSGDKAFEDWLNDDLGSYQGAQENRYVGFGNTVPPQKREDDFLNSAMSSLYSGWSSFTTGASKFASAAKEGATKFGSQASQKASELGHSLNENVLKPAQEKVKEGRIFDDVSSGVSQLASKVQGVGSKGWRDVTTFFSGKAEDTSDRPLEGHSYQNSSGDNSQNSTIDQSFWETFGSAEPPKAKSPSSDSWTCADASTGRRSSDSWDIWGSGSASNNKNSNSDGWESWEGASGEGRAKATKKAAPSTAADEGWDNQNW
Numbers stand for hits; n = inactive; u = inconclusive; x = no result shown. Rows were chosen to be rich in hits. Some 2.6% of all compounds tested hit in one or more screens of this group.

SMILES	ARFGAP1 inh	ASAP1 inh	esBAF inh	SMARCA2 activ	ARFGAP1 inh conf
O=C(O)c1ccc(CSc2nc3ccccc3[nH]2)cc1	29	n	n	n	n
COc1ccc2nc(NC(=O)c3cccs3)sc2c1	n	n	u	n	x
O=C(O)CC1(C(=O)O)CC2C=CC1C2 (stereo not drawn)	25	n	n	n	n
O=C(COc1cc(O)c2c(=O)cc(-c3ccccc3)oc2c1)c1ccccc1	n	n	n	n	x
O=C(Nc1ccc(-c2cn3c(n2)SCC3)cc1)c1ccc2c(c1)OCO2	n	n	n	n	x
COc1ccc(NC(=O)NNC(=O)COc2ccc3cc(Br)ccc3c2)cc1OC	51	n	n	n	85
C[C@H]1CN([C@@H](C)CO)C(=O)Cc2cc(NC(=O)CCC(F)(F)F)ccc2O[C@H]1CN(C)C(=O)Nc1ccccc1	x	x	n	x	x
C[C@@H]1CN([C@@H](C)CO)C(=O)c2cc(NC(=O)c3ccncc3)ccc2O[C@@H](C)CCCCO[C@H]1CN(C)C(=O)Nc1ccc2c(c1)OCO2	x	x	n	x	x
Cc1cccc(NNC(=O)C(=O)NNc2cccc(C)c2)c1	n	n	x	n	x
CC(=N)c1c(O)c2ccccc2oc1=O	n	n	x	n	x
O=C(CC1c2cc(F)ccc2C=C(c2ccsc2)N1c1ccc(C#CCCO)cc1)c1ccco1 (stereo not drawn)	25	n	x	n	n
C[C@@H]1CN([C@H](C)CO)C(=O)c2cc(NS(=O)(=O)c3ccc(Cl)cc3)ccc2O[C@@H](C)CCCCO[C@@H]1CN(C)S(=O)(=O)c1cn(C)cn1	x	x	n	x	x
O=S(=O)(Nc1cccc(-c2ccc(N3CCCCCC3)nn2)c1)c1ccccc1F	n	n	x	n	x
CNC(=O)c1c(NC(=O)c2ccc(S(=O)(=O)N3CC(C)OC(C)C3)cc2)sc2c1CCN(C(C)C)C2 (stereo not drawn)	26	n	n	n	n
O=c1c2[nH]cnc2n(-c2cccc(F)c2)c(=O)n1Cc1ccccc1	25	n	n	n	n
CCOC(=O)c1ccc(Nc2cc(C)nc(-c3ccccc3)n2)cc1	27	n	n	n	n
COc1ccc(-n2c(SCC(=O)O)nc3sc4c(c3c2=O)CCCC4)cc1	35	n	n	n	52
CC(C)(C)[S@](=O)N1Cc2cc(C(=O)N3CCCCC3)nc(-c3cccc(-c4ccc(F)cc4)c3)c2[C@@H]1CCO	x	x	n	x	x
C[C@@H]1CN([C@@H](C)CO)C(=O)c2cccc(NC(=O)Nc3ccc(C(F)(F)F)cc3)c2O[C@H]1CN(C)Cc1ccccc1	x	x	n	x	x
C[C@H]1CN([C@@H](C)CO)C(=O)c2cc(/C=C/c3ccccc3)cnc2O[C@@H]1CN(C)Cc1cncnc1	x	x	n	x	x
COCC(C)n1c(C)cc(C(=O)CN2c3cccc4cccc(c34)S2(=O)=O)c1C (stereo not drawn)	29.2	n	n	n	25.7
Cc1cccc(Nc2nc(-c3ccc4c(c3)OCCO4)cs2)c1	26	n	n	n	n
C[C@H](CO)N1C[C@H](C)[C@@H](CN(C)C(=O)CN(C)C)Oc2ncc(C#Cc3ccccc3)cc2C1=O	x	x	n	x	x
CC=Cc1ccc2n(c1=O)C[C@@H]1[C@@H](CO)[C@H](C(=O)NCC)[C@H]2N1C(=O)c1ccc(F)cc1 (mixture of isomers)	x	x	n	x	x
O=C(Nc1ccc(S(=O)(=O)N2CCOCC2)cc1)c1cc(-c2cc(Cl)ccc2O)n[nH]1	41.0	n	n	n	28.9
SMILES	ARFGAP1 inh	ASAP1 inh	esBAF inh	SMARCA2 activ	ARFGAP1 inh conf
Cc1cccc(NC(=O)c2ccco2)c1C	n	n	n	n	x
O=C(COC(=O)c1ccc([N+](=O)[O-])cc1)NC12CC3CC(CC(C3)C1)C2	25.8	n	n	n	n
CO[C@@H]1CN(C)C(=O)c2cc(NC(=O)c3ccccc3F)ccc2OC[C@H](C)N(CC2CC2)C[C@@H]1C	x	x	n	x	x
Cc1cc(C)n2nc(SCC(=O)N/N=C/c3ccccc3F)nc2n1	27	n	n	n	n
Cc1ccc(S(=O)(=O)N2CCC(=O)N(CCOC(=O)Nc3ccc(C)c(C)c3)CC2)cc1	35	n	n	n	n
Cc1ccc(NC(=O)N2CC(C)OC(C)C2)cc1[N+](=O)[O-] (stereo not drawn)	33	n	x	n	n
COc1ccc(NC(=O)c2cc(-c3ccccc3O)n[nH]2)cc1Cl	27.0	n	n	n	n
CCCNC(=O)N1[C@@H](C#N)[C@@H](c2ccc(C#Cc3cccc(F)c3)cc2)[C@@H]1CO	x	x	n	x	x
CC(C)C(=O)Nc1ccc2c(c1)C(=O)N(C)[C@H]1CC[C@H](CC(=O)Nc3ccc(Cl)cc3)O[C@@H]1CO2	x	x	n	x	x
O=C(N/N=C/C(Cl)=C/c1ccccc1)c1ccc2c(c1)OCO2	28.9	n	n	n	36.0
CCCN(CCC)CCCNC(=O)c1cc2c(-c3ccc(OC)c(OC)c3)nn(C)c2s1	47	n	n	n	85
CCOC(=O)Cc1csc(NC(=O)CN2C(=O)c3ccccc3S2(=O)=O)n1	33	n	n	n	n
C/C=C/c1cccc(-c2nc(C(=O)NCc3ccccc3)cc3c2[C@H](CCO)N([S@@](=O)C(C)(C)C)C3)c1	x	x	n	x	x
OC(c1ccc(-c2ccccc2)cc1)c1ncc(-c2ccc(C(F)(F)F)cc2)[nH]1 (stereo not drawn)	39.3	n	x	n	n
CCNc1nc(NCc2ccccc2)nc(SCC(=O)Nc2ccccc2)n1	27	n	x	n	n
CN1CCN(c2ccc(Cl)cc2NC(=O)/C=C/c2cccc(F)c2)CC1	31	n	x	n	n
Cc1ccc(NC(=O)CSc2nnc(CNC(=O)C34CC5CC(CC(C5)C3)C4)n2-c2ccc(F)cc2)cc1	28.6	n	x	n	n
Cc1cccc(N2C(=O)C(Oc3ccc(Cl)cc3Cl)C2C(=O)O)c1C (stereo not drawn)	25	n	x	n	n
CSc1ccc(C(=O)N2CCc3ccc(NC(=O)c4ccccn4)cc3C2)cc1	n	n	n	n	x
Cc1cc(C(=O)Nc2cccnc2)cs1	n	n	n	n	x
COc1ccc(-c2cc3ccccc3oc2=O)cc1NC(=O)c1cccnc1	33.6	n	n	n	34.0
CCC1Nc2ncnc(N3CCCCC3)c2N(Cc2ccc(Cl)cc2)C1=O (stereo not drawn)	29	n	n	n	n
Cc1nc(CSc2ccc(Cl)cc2)cc(N2CC(C)OC(C)C2)n1 (stereo not drawn)	25	n	n	n	n
COc1ccccc1NC(=O)CSc1nc(=O)n2cc(C)ccc2n1	31	n	n	n	n
COc1ccc(NC(=O)c2ccc3c(=O)n(-c4ccc(OC)cc4OC)c(=S)[nH]c3c2)cc1	n	n	n	n	x
SMILES	ARFGAP1 inh	ASAP1 inh	esBAF inh	SMARCA2 activ	ARFGAP1 inh conf
Cc1ccc(C)c(N(C(=O)Cn2nnc(-c3cccs3)n2)C(C(=O)NC2CCCC2)c2ccncc2)c1 (stereo not drawn)	31	n	n	n	n
CC1CCC(CN2C(Nc3ccccc3)=NC[C@@H]2Cc2ccccc2)CC1 (stereo partly drawn)	28	n	n	n	n
C[C@@H]1CN([C@@H](C)CO)C(=O)c2cc(NC(=O)NC3CCCCC3)ccc2O[C@@H]1CN(C)Cc1ccncc1	x	x	n	x	x
Cc1cc(Br)cn2c(Cc3ccccc3)c(C3CCCCC3)nc12	155	n	x	n	n
COc1ccc(CCNC(=O)NC23CC4CC(CC(C4)C2)C3)cc1	n	n	n	n	x
COc1ccc(NC(=O)Nc2ccccc2SC)cc1	n	n	n	n	x
